System: MS2 coat protein
Experiment: apparent Kd, MS2 coat protein; higher = weaker binding; RNA-MaP array; FMN 200 µM where present
Summary of the method: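 Apparent Kd: the median of filtered binding-curve fits from single clusters. Designs were transcribed on Illumina sequencing-chip clusters by stalled E. coli RNA polymerase and titrated with SNAP-549-labelled MS2 coat protein from 0.7 or 1.5 nM, doubling to 3 µM, in 100 mM Tris-HCl pH 7.5, 80 mM KCl, 4 mM MgCl2, BSA, DTT, yeast tRNA and Tween-20. Each series ran without and then with constant ligand, and green signal was normalised to red-channel RNA signal and control-cluster median Fmax.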

[1] = designed as: OFF switch for flavin mononucleotide, no ligand
[2] = ligand present: flavin mononucleotide, designed as: OFF switch for flavin mononucleotide
[3] = designed as: ON switch for flavin mononucleotide, no ligand
[4] = ligand present: flavin mononucleotide, designed as: ON switch for flavin mononucleotide

Sequence	apparent Kd [1]	apparent Kd [2]	apparent Kd [3]	apparent Kd [4]
CCGACCUUGGCAGGAUAUAGACUCGAAGUUGAUCCCGCCGGUGGAGACAUGAGGAUCACCCAUGUCUAGAAGGGCCAGUCGAAA	16.2 nM	72.9 nM		
CCAUGCGGAUGAGGAUAUUCAUUUAUGAGGAUAGAAGAAGGCAUACAUGAGGAUCACCCAUGUAUACGCAUGAGGAUCCCUUAC	34.2 nM	27.2 nM		
UUACUACAUGAGGAUCACCCAUGUCAGGAUAUUGGAUAUGCCUUGGAAUACGUGUUUACAAGAAGGGACUAUAU	23.4 nM	21.4 nM		
UCAUAAUAGAUCCUAUUUAUCUACAUGAGGAUCACCCAUGUGCAGGAUAUGCUAUAAUUUAAUAAGCAGAAGGGCAAUUUCAGA	96.8 nM	381 nM		
UUUUCCGGGCAGAAGGGUCCUCACAUGAGGAUCACCCAUGUAAACGCGGAUAGGAUAUGCCACUGGGCUCGAUAAGAGUGGUUC			409 nM	160 nM
GAGUUAUCAGGAUAUACAUGAGGAUCACCCAUGUCGAUCAAUCCCGUGGGAACGCACUGUAGAAGGGAUGUAGU	32.5 nM	33 nM		
AGGAAACAUGAGGAUCACCCAUGUAAAAAUAUGGGAGGAUAUGCGAAAAGAAACAAAGAAGCAGAAGGCCUAAGAA			89.8 nM	23.1 nM
GAGCGGGAAACAUGAGGAUCACCCAUGUAAUAAAUCCUCAAGUAGGAUAUGCACACGAGAAGUGUGCAGAAGGGCUACCCGGUC	29.7 nM	46.2 nM		
AAGAAACAUGAGGAUCACCCAUGUCAGGAUAUGCAAAACUGACGAAAGUCAGAAGAAAGCAGAAGGGACUAGAA	59.8 nM	79.7 nM		
GACAUGGUCCAGAAGGGCUAUUUAUUUAAUUAUUAUUUAGAACAGCAUAGCAGGAUAUGGCUAACAUGAGGAUCACCCAUGUUC			21.5 nM	12.6 nM
UUUUAGGGAGGAUAUACAUUUUUUUUAUUAUCCUCAUUAUUACAUGAGGAUCACCCAUGUAGAAGGCCCAUUUU	60.7 nM	146 nM		
AGGUAACAUGAGGAUCACCCAUGUCAGGAUAUCAUGAAGAGUAGAUUAGAGGAGAGGUUGAGAAGGGACUAUAU	59.9 nM	35.3 nM		
AAUAUGUGAGGAUAUAUCCACCGCGUAGGCGCGCGGUGACAAUAGAAGGUACAUGAGGAUCACCCAUGUAGGGA	51.5 nM	31.5 nM		
AAGAAGUGAGGAUAUCGUGCUCGUCACUUGCGUGAUGAGUACGAGAAGGCACAUGAGGAUCACCCAUGUAAAGA	37.6 nM	46.1 nM		
AUUUGAAUCGUAGGAUAUCGCUUAAAUUUACCACGAGAAGGACGAACAUGAGGAUCACCCAUGUAACAUGGUGUAGAUAAUUUG	159 nM	440 nM		
UUUUUACGAGGAUAUCGUUUUUUUCACAUGAGGAUCACCCAUGUUGUUUAUGUUUCGUUGCGAGAAGGCGUUUGUU	27.3 nM	21.3 nM		
GUCAGCUCGUGAGGAUAUACAUGUGCUGGAAACAGCACUAUUAAAUUCACAUGAGGAUCACCCAUGUAGAAGGCACGAGCUGAU	15.4 nM	19.1 nM		
CCACUGUCAGGAUAUCGUGCAUAAACGUUUACAUUUAUGUGCGAGAAGGGACAUGAGGAUCACCCAUGUAAACG	314 nM	515 nM		
UUUCAGUUCACAUGAGGAUCACCCAUGUCGGUUCGCCCGGACAGAAGGCACCCAUGACAAUGCGGUGAGGAUAUGUCAACAAGG			143 nM	19.1 nM

Sequence	apparent Kd [1]	apparent Kd [2]	apparent Kd [3]	apparent Kd [4]
ACAUGAGGAUCACCCAUGUUAAAUUAGGAUAUUUGACUGCACAUGAGGUUCACCCAUGUUCUACCGAAGAAGGGAUAAAUAAUU			49 nM	50 nM
GCGUAUUAGGUGUAGCUAGACAUUCAAGAAGGGUGAAGAACAUGAGGAUCACCCAUGUAGUUUUUACAGGAUAUUGAUUUACGC			269 nM	14.9 nM
AGACGGAGCUGAGGAUAUAUACAUGAGGAUCACCCAUGUAAGCUCCAGGAAACUGGAGCAAAUGUAUAGAAGGCAGCUCCGUCA	28 nM	45.9 nM		
ACAUACAUUCGAGGAUAUCAGUGAACAUAUUAUUGAGAAGGCGAUAUUAUUUUUAAUCUUAUUUACAUGAGGAUCACCCAUGUU			22.6 nM	19.6 nM
CCUAUGUGAGGAUAUGGUGUUGGCCACAGGGAAAAGGUCCUCCAGAAGGCACAUGAGGAUCACCCAUGUCGUGG	116 nM	127 nM		
CUCAUGUAAGGAUAUGACUACAUAAAAAAAAAAAAAUGUAGUCAGAAGGUACAUGAGGAUCACCCAUGUACAAA	53.7 nM	35 nM		
AGUUGGCGAGGAUAUACAUGAGGAUCACCCAUGUGAGAGAUACUAGUGAGGUCGAUUAGUAGAAGGCGCUGACA	31.1 nM	439 nM		
CAGCGCUGUCGAGAGGAUAUGCGGUGAUGGACAUGAGGAUCACCCAUGUUAGCGACAGCAUUACGGUAGAAGGCUUCACAGCUGC			51.5 nM	202 nM
GAUCAACAUGAGGAUCACCCAUGUGAGGAUAUGUAUCAUAGAUCUUCGGAUCUAUGAUACAGAAGGCAUGUAGG	101 nM	118 nM		
GUGUAGAUAGGAUAUACAUGAGUCUAGCGAAGCUAGAUUCUACAUGAGGAUCACCCAUGUAGAAGGGUCUACAC	15.9 nM	18.5 nM		
AAAAAGGGAGGAUAUACAUGAGGAUCACCCAUGUAGCAGACGAAAAAGAGUCUGUAAUGUAGAAGGCCCAAAAA	17.1 nM	52.7 nM		
CUGCAGUAAGGAUAUACAUGAGGAUCACCCAUGUAGCAACUUACAUAACGAAACGCAUGUAGAAGGUACCAGAU	14 nM	15.4 nM		
UAGCCACAAGGAUAUACAUGAGGAUCACCCAUGUUUCCAGGAUGCCCUCUCAUGGGUUGUAGAAGGUGUCGGCG	15.8 nM	17.9 nM		
UGUUGUAUUACAGGAUAUCUAUUAUUUUUAUUUAGAGAAGGGUAUUCACAUGAGGAUCACCCAUGUAUAUACGAGGAAGUUGUG			52.6 nM	58.9 nM
UUUGGGUGGCUGGAGGAUAUCCUGGUUGUUACAUGAGGAUCACCCAUGUGCCGCGCGGUGCGCUGGGAGAAGGCUGGCGGCCGUU			130 nM	27.6 nM
GAACUGAAGCAUAGCUUUAGUCGUACAUGAGGAUCACCCAUGUAGGAUAUGGUAGGCAUAGCUUACUAGAAGGAUAGAGUGAUU	96.5 nM	67.9 nM		
GGGUACAUCGGAGGAUAUCAUGUAAAUACAUGAGGAUCACCCAUGUCGAUGGAGACAUCGGAGAUUGAGAAGGCCGAUGUACCA			154 nM	10.1 nM
AACCUGAUAGUGAGGAUAUCGGCGACGACAAGUCACGAGAAGGCACAUGAGGAUCACCCAUGUGAUAAAAUAAA	20.4 nM	42.1 nM		
ACAAAGCAUGUAGGAUAUCCAUUGCGUCGCGAUGGAGAAGGACAACACACAUGAGGAUCACCCAUGUGAUCACCCAUGUCAUGU	866 nM	1210 nM		

Sequence	apparent Kd [1]	apparent Kd [2]	apparent Kd [3]	apparent Kd [4]
AAUGAGACCGCAGGAUAUCCACAUGAGGAUCACCCAUGUUCUCAGGUCGGAAGCACGACCUGCGAGGAGAAGGGCGACCUCAUA			715 nM	36.5 nM
GUAGCAUACCGAGGAUAUUCAGGGCGUGAAUAAACAUGAGGAUCACCCAUGUGGCGAAAGCCUAGGGAGAAGGCGGAAUGCUAC			25.9 nM	19.1 nM
CCGGAAAUGCAGGAUAUCGUAUCGGAUACGAUACGAGAAGGGUAUACAUGAGGAUCACCCAUGUGUCCUACCGG	18.4 nM	22.1 nM		
AAGCCCUGAGGAUAUCCCAACUCGCACAUGAGGAUCACCCAUGUUCUUCUCUGGGUUUCGGGAGAAGGCAGGCCUC	96.5 nM	43.8 nM		
AGUUGAAGGUAGAAGGGUGACAUGAGGAUCACCCAUGUGCGAGCAUCGGACGAAGAUGGCUCGCCACAGGAUAUACCUUCAAUU			41.2 nM	44.4 nM
UAUAUGUCAGGAUAUUAAUUAAAAUGGAAUUUAGUUUUAAUUAAGAAGGGACAUGAGGAUCACCCAUGUUCCUC	20.9 nM	128 nM		
GUAGCAACAUGAGGAUCACCCAUGUAGGAUAUCGCUAUUGUAAUCAUGAAACAUGAUUACAAUAGCGAGAAGGACAUAUGCUAG	14.9 nM	12.8 nM		
GGUCUAGGCGAAGGAUAUCCGUCGCGAGAUACUGGAGAAGGUCGCCUUGAUACAUGAGGAUCACCCAUGUGGCGGGUGAACCAA	98.5 nM	19.3 nM		
GUUUCGUGAGGAUAUGUGGCUUCGAUCGUGCGAAGAAGGCUACAGAAGGCACAUGAGGAUCACCCAUGUUCCUC	85.7 nM	592 nM		
CCUCUACAUGAGGAUCACCCAUGUGAGGAUAUAUGCCCAUUACGCCAAGAGCGUGAUGAUAGAAGGCACAGGGU	22 nM	72.7 nM		
GAACCUAAGUCAGGAUAUGUCUAAGAAAACUGACAUGAGGAUCACCCAUGUGAAUGUAAAGCAUGGCAGAAGGGAUAUGGGUGG			171 nM	315 nM
CUUCUCGUUGUGAGGAUAUCGUUUUCGUCUCGGAUCGAGAAGGCACAUGAGGAUCACCCAUGUUUGUUGUGGUU	115 nM	103 nM		
CCAUAGUACAAUUUAGAUCUACAUGAGGAUCACCCAUGUACUGAGGAUAUCAGCUCGAAUAGAGCUGAGAAGGCAGAAUUAAUU			132 nM	59.2 nM
AAAACAGUGUAGGAUAUGGCUGGGCUGAAAAUGCUAGAAGGACACACAUGAGGAUCACCCAUGUGACUUCGUGC	13.8 nM	15.5 nM		
CAAUGGGCGGUAGGAUAUCCGGUGUUUGGCAAAGGAGAAGGACUCACCAUACAUGAGGAUCACCCAUGUGAAGCGGGUCCUCAA	8.48 nM	10.1 nM		
UGGUACUAGGGAGGAUAUGGGAAGAUACAUGAGGAUCACCCAUGUUUAAGAAUCCCGAGAGGCAACUAGAAGGCCCUAGUACCU			8.08 nM	6.96 nM
AUUAUUUAGUGAGGAUAUACAGAUAAAGAGAUUGUAGAAGGCACUUUCCUCAGGACAUGAGGAUCACCCAUGUGUUAAUAAGAU	72.5 nM	267 nM		
CUUAAGGCAGGAUAUGCUUUUUGUGACAUGAGGAUCACCCAUGUGAUGCAGUUUGGGUGUGCAGAAGGGCCUGAGU	364 nM	172 nM		

From the EternaBench riboswitch data
